For orientation: Ki means the dissociation constant of the complex between target and ligand, obtained from inhibition or displacement. The term IC50 denotes the midpoint of a concentration-inhibition curve.

Experiment [1] has as its target T1, Sphingosine kinase 1 (Homo sapiens, UniProt Q9NYA1). The experiment can be described thus: Inhibition of recombinant human SphK1 expressed in baculovirus infected sf9 cells using D-erythro-sphingosine as substrate in presence of [gamma-33P]ATP by scintillation counting method.
The target in experiment [2] is T2, Sphingosine kinase 2 (Mus musculus, UniProt Q9JIA7).
T2 sequence (Q9JIA7 whole entry): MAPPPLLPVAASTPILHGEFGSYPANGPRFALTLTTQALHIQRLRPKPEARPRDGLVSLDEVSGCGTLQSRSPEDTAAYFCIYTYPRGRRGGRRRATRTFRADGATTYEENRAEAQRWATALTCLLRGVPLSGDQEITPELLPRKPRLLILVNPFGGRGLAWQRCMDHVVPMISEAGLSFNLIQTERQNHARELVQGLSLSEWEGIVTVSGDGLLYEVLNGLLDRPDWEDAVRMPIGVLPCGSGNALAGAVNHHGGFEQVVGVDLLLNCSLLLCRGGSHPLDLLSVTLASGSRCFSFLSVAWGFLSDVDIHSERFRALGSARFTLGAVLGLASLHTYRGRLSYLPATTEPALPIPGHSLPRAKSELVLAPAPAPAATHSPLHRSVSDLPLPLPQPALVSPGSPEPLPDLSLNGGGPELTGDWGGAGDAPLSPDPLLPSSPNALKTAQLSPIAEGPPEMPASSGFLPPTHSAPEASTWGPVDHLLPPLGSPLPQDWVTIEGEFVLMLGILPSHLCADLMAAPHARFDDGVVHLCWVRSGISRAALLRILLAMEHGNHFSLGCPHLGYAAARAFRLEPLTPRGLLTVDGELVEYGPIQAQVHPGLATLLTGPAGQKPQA
As to the kind of experiment: Inhibition of recombinant mouse SphK2 expressed in baculovirus infected sf9 cells using D-erythro-sphingosine as substrate in presence of [gamma-33P]ATP by scintillation counting method.

In experiment [3] the target is T3, Sphingosine kinase 2 (Homo sapiens, UniProt Q9NRA0).
T3 sequence (Q9NRA0 whole entry): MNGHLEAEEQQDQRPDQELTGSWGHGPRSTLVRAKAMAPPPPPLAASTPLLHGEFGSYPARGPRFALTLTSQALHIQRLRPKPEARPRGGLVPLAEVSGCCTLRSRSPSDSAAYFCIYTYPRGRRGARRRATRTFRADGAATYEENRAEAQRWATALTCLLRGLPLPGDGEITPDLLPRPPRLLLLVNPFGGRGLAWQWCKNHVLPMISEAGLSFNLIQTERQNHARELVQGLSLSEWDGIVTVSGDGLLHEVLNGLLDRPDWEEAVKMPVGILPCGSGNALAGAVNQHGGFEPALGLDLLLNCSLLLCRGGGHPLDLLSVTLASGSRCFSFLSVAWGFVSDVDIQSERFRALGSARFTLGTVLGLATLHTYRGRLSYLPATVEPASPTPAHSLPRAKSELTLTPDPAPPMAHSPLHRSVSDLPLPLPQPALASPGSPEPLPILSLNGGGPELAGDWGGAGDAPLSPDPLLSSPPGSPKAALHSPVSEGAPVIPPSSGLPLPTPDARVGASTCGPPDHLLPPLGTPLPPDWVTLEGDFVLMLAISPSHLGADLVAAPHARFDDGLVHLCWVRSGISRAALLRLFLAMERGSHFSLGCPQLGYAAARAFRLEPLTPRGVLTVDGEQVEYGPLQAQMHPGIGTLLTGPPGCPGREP
As to the kind of experiment: Inhibition of recombinant N-terminal GST-tagged human SphK2 (1 to 618 residues) expressed in baculovirus expression system using sphingosine as substrate after 1 hr in presence of ATP by off-chip mobility shift assay. A digest of the protocol:
(§1)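 GST-fusion kinases purified on glutathione sepharose. Compounds in DMSO diluted fourfold into 20 mM HEPES pH 7.5, 0.01% Triton X-100, 2 mM DTT. Reaction: 1 µM sphingosine, 5 mM MgCl2, ATP 25 µM (SphK1) or 600 µM (SphK2), room temperature 1 h, n = 2. Read-out: P/(P+S) from electrophoretic peak heights. […] IC50 fitted.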

In experiment [4] the target is T1, Sphingosine kinase 1. The experiment can be described thus: Inhibition of recombinant N-terminal GST-tagged human SphK1 (1 to 384 residues) expressed in baculovirus expression system using sphingosine as substrate after 1 hr in presence of ATP by off-chip mobility shift assay. A digest of the protocol:
as §1

The target in experiment [5] is T1, Sphingosine kinase 1. As to the kind of experiment: Inhibition of recombinant human SphK1 using NBD-sphingosine as substrate after 2 hrs in presence of ATP by HPLC method.
For experiment [6], the target named is T3, Sphingosine kinase 2. As to the kind of experiment: Inhibition of recombinant human SphK2 using NBD-sphingosine as substrate after 2 hrs in presence of ATP by HPLC method.
Experiment [7] addresses T3, Sphingosine kinase 2. The experiment can be described thus: Inhibition of human SphK2 using sphingosine as substrate after 15 to 20 mins in presence of [gamma-32P]ATP by Cerenkov counting method.
The target in experiment [8] is T1, Sphingosine kinase 1. The experiment can be described thus: Inhibition of human SphK1 using sphingosine as substrate after 15 to 20 mins in presence of [gamma-32P]ATP by Cerenkov counting method.
Experiment [9] addresses T1, Sphingosine kinase 1. As to the kind of experiment: Inhibition of human SphK1 using sphingosine as substrate in presence of [gamma-32P]ATP.

T1 sequence (Q9NYA1 whole entry): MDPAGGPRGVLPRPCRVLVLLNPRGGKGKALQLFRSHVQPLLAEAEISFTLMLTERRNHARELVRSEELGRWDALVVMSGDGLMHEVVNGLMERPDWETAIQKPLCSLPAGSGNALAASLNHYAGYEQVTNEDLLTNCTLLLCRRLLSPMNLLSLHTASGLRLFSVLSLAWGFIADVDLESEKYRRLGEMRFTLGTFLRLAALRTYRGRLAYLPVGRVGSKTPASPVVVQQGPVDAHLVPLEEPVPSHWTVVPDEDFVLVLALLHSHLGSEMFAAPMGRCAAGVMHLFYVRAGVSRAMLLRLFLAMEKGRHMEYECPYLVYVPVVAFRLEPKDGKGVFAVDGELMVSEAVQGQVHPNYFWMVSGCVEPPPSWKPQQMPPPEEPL

Regarding `CCCCCCCCCCCCc1ccc(-c2noc(C3(C(=N)N)CC3)n2)cc1`, the Ki was 40 nM in experiment [1] and 14100 nM in experiment [2]. With `CCCCCCCCc1ccccc1CC[C@@H]1OC[C@@H](N)[C@@H]1O`, the IC50 in experiment [3] and in [4] was greater than 30000 nM each time. Consider `N[C@@H]1CO[C@@H](CCCCCCCCCOCC2CCCCC2)[C@H]1O`, for which the results for the IC50 in experiment [3] and in experiment [4] were 460 nM and 670 nM, respectively. For the compound `CCCCCCCOCCCCCC[C@@H]1OC[C@@H](N)[C@@H]1O`, the values for the IC50 in experiment [3] and in experiment [4] were 3900 nM and 9600 nM, respectively. For `CC(=O)N(C1=C(Cl)C(=O)c2ccccc2C1=O)C1CCCCC1`, the IC50 in experiment [5] is 2000 nM; in [6], greater than 100000 nM. Consider `CCCCCCCCCCc1ccc(CC[C@@H]2OC[C@@H](N)[C@@H]2O)cc1`, for which the results for the IC50 in experiment [3] and in experiment [4] were 670 nM and 420 nM, respectively. `CCCCCCCCCCCCCC[C@@H]1OC[C@@H](NC(C)=O)[C@@H]1O`: the IC50 in experiment [3] and in experiment [4] was greater than 30000 nM in each case.

Regarding `CCCCCCCCCOCCCC[C@@H]1OC[C@@H](N)[C@@H]1O`, the IC50 in experiment [3] and in [4] was greater than 30000 nM each time.

On to `CCCCCCCCCCCCCC[C@@H]1OC[C@@H](NC(C)=N)[C@@H]1O`, for which the figures for the IC50 in experiment [3] and in experiment [4] were 9400 nM and 3100 nM, respectively.

Regarding `CCCCCCCCCCCCCC[C@@H]1OC[C@@H](N)[C@@H]1OC`, the IC50 in experiment [3] was greater than 30000 nM; in experiment [4], 4000 nM. As to `CCCCCCCCc1ccc(CC[C@@](N)(CO)COC)cc1`, the IC50 is 27000 nM in [7] and greater than 50000 nM in experiment [8]. Take `O=C(NCc1ccncc1)C12CC3CC(C1)CC(c1ccc(Cl)cc1)(C3)C2` [ABC-294640]: the IC50 in [5] is greater than 100000 nM; in experiment [6], 60000 nM.

As to `CC(C)COCCCCCCCCCCC[C@@H]1OC[C@@H](N)[C@@H]1O`, the IC50 in experiment [3] turned out to be 840 nM; in [4] it was 710 nM. Take `CCCCCCCCc1ccc(CC[C@@H]2OC[C@@H](N)[C@@H]2O)cc1`: the IC50 came to 560 nM in [3] and 1400 nM in experiment [4]. With `CCCCCCCc1cccc(CC[C@@H]2OC[C@@H](N)[C@@H]2O)c1`, the IC50 in [3] is 2200 nM; in experiment [4] it was greater than 30000 nM. The matching figures for `CCCCCCCCCc1cccc(CC[C@@H]2OC[C@@H](N)[C@@H]2O)c1`: 1700 nM and 12000 nM.

As for `CCCCCCCCCCCCc1ccc(CC[C@@H]2OC[C@@H](N)[C@@H]2O)cc1`, the IC50 in experiment [3] was determined as 21000 nM; in experiment [4], 880 nM.

With `N[C@@H]1CO[C@@H](CCCCCCCCCCOCC2CCCCC2)[C@H]1O`, the IC50 is 240 nM in experiment [3] and 220 nM in experiment [4]. The matching figures for `CCCCCCCCCCCCCC[C@@H]1OC[C@@H](NC(=N)N)[C@@H]1O`: 1900 nM and 1100 nM. `CCCCOc1ccc(CC/C=C2\SC(=O)N(CCN)C2=O)cc1`: the IC50 in experiment [9] is greater than 10000 nM. On to `N[C@@H]1CO[C@@H](CCCCCCCCCCCOCC2CCCCC2)[C@H]1O`, for which the IC50 in [3] came to 780 nM; in [4] it was 380 nM.

On to `N[C@@H]1CO[C@@H](CCCCCCCCOCC2CCCCC2)[C@H]1O`, for which the IC50 came to 1300 nM in experiment [3] and 2800 nM in experiment [4]. On to `CCCCCCCCCCCCCC[C@@H]1OC[C@@H](N)[C@@H]1O`, for which the IC50 in experiment [3] was in the range of 600 to 740 nM; in [4], 820 to 1100 nM. For `CCCCCCc1ccc(CC[C@@H]2OC[C@@H](N)[C@@H]2O)cc1`, in that order: 8300 nM and greater than 30000 nM.

As for `CCCCCCCCc1cccc(CC[C@@H]2OC[C@@H](N)[C@@H]2O)c1`, the figures for the IC50 in [3] and in experiment [4] were 2100 nM and 16000 nM, respectively. On to `CCCCCCCCCCCCCCc1ccc(CC[C@@H]2OC[C@@H](N)[C@@H]2O)cc1`, for which the IC50 in experiment [3] and in experiment [4] was greater than 30000 nM in each case.

The values are drawn from ChEMBL document CHEMBL4033636, “Identification of selective inhibitors of sphingosine kinases 1 and 2 through a structure-activity relationship study of 4-epi-jaspine B” (Bioorg Med Chem, 2017).
